# Test results: ChEMBL document CHEMBL4261600 (Eur J Med Chem, 2018)
# The source made the active and inactive calls. The calls are words filed in the database; no cut-off is given here.
# Legend:
# [1] = molecular target: Tyrosine-protein kinase receptor Tie-1 (Homo sapiens) (UniProt P35590); assay: Binding affinity to wild-type human partial length TIE1 (T819 to A1138 residues) expressed in bacterial expression system assessed as remaining unbound target protein level at 1000 nM by Kinomescan method relative to control
# [2] = molecular target: Serine/threonine-protein kinase PLK3 (Homo sapiens) (UniProt Q9H4B4); assay: Binding affinity to wild-type human partial length PLK3 (A42 to L334 residues) expressed in mammalian expression system assessed as remaining unbound target protein level at 1000 nM by Kinomescan method relative to control
# [3] = molecular target: Angiopoietin-1 receptor (Homo sapiens) (UniProt Q02763); assay: Binding affinity to wild-type human partial length TIE2 (N804 to T1112 residues) expressed in bacterial expression system assessed as remaining unbound target protein level at 1000 nM by Kinomescan method relative to control
# [4] = molecular target: Cyclin-dependent kinase 7 (Homo sapiens) (UniProt P50613); assay: Inhibition of CDK7 in human MV4-11 cells assessed as decrease in RNA polymerase 2 phosphorylation at Ser 5 residues up to 3 uM after 2 hrs by immunoblotting analysis; assay type: cell-based
# [5] = molecular target: Myotonin-protein kinase (Homo sapiens) (UniProt Q09013); assay: Binding affinity to wild-type human partial length DMPK (V47 to V415 residues) expressed in bacterial expression system assessed as remaining unbound target protein level at 1000 nM by Kinomescan method relative to control
# [6] = molecular target: Death-associated protein kinase 3 (Homo sapiens) (UniProt O43293); assay: Binding affinity to wild-type human partial length DAPK3 (M1 to A277 residues) expressed in bacterial expression system assessed as remaining unbound target protein level at 1000 nM by Kinomescan method relative to control
# Summary of the method: (§1)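 KINOMEscan binding panel of 468 kinases/mutants. Inhibitor was tested at a single concentration of 1 μM. Binding is reported as percent of control, defined relative to a DMSO control.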
# [7] = molecular target: MAP/microtubule affinity-regulating kinase 4 (Homo sapiens) (UniProt Q96L34); assay: Binding affinity to wild-type human partial length MARK4 (K29 to G340 residues) expressed in bacterial expression system assessed as remaining unbound target protein level at 1000 nM by Kinomescan method relative to control
# Homo sapiens [8] = species: Homo sapiens; assay: Selectivity ratio of IC50 for recombinant full length His-tagged human CDK8/CyclinC to IC50 for recombinant full length His-tagged human CDK9/CyclinT1
# [9] = molecular target: Epidermal growth factor receptor (Homo sapiens) (UniProt P00533); assay: Binding affinity to human partial length EGFR L747-T751del/Sins mutant expressed in bacterial expression system assessed as remaining unbound target protein level at 1000 nM by Kinomescan method relative to control
# Summary of the method: (§2)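 KINOMEscan competition-binding profiling across the panel of 468 kinases and mutants, with inhibitor tested at 1 μM. Binding is expressed as percent of control, with DMSO as the reference control.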
# MV4-11 [10] = assay: Cell cycle arrest in human MV4-11 cells increase in accumulation at G0/G1 phase at 0.01 to 0.03 uM after 24 hrs by propidium iodide/RNase staining based flow cytometric analysis
# MV4-11 [11] = assay: Antitumor activity against human MV4-11 cells xenografted in nu/nu mouse assessed as tumor growth inhibition at 10 to 30 mg/kg, po administered via gavage for 2 weeks measured every day during compound dosing; assay type: functional, organism-based
# Summary of the method: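 Female nu/nu mice, five weeks old, implanted subcutaneously in the right flank with 5 million MV4-11 cells in PBS/Matrigel 1:1. Daily oral gavage in 0.5% methylcellulose/0.4% Tween80 started at tumor volume 200–400 mm³, 10, 20 or 30 mg/kg/day or vehicle, 5 mice per group. Tumor volume (W²×L)/2 and body weight measured daily; mean ± SEM.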
# [12] = test system: Phosphatidylinositol 4,5-bisphosphate 3-kinase catalytic subunit alpha isoform (Homo sapiens), P42336 [H1047L]; assay: Binding affinity to human partial length PIK3CA H1047L mutant (R108 to N1068 residues) expressed in mammalian expression system assessed as remaining unbound target protein level at 1000 nM by Kinomescan method relative to control; summary of the method: as §2
# [13] = molecular target: Mast/stem cell growth factor receptor Kit (Homo sapiens) (UniProt P10721); assay: Binding affinity to wild-type human partial length KIT (I571 to D952 residues) expressed in bacterial expression system assessed as remaining unbound target protein level at 1000 nM by Kinomescan method relative to control
# COLO 205 = assay: Antiproliferative activity against human COLO205 cells after 72 hrs by Celltiter-Glo assay; assay type: functional; conditions: COLO 205, 72 h
# Summary of the method: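 Cells seeded at 3000/well in 96-well plates, exposed to serially diluted compound for 72 h at 37 °C, 5% CO2. Viability read by CellTiter-Glo luminescence and normalized to DMSO control. GI50 derived from curve fit, mean of three independent measurements. Culture media: DMEM/10% FBS for adherent lines; IMDM for MV4-11 and MEC-1/2; RPMI 1640 for suspension lines and CHL.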
# [14] = molecular target: Serine/threonine-protein kinase WNK1 (Homo sapiens) (UniProt Q9H4A3); assay: Binding affinity to wild-type human partial length WNK1 (Q194 to A490 residues) expressed in mammalian expression system assessed as remaining unbound target protein level at 1000 nM by Kinomescan method relative to control
# [15] = molecular target: Tyrosine-protein kinase HCK (Homo sapiens) (UniProt P08631); assay: Binding affinity to wild-type human full length HCK (M22 to P526 residues) expressed in bacterial expression system assessed as remaining unbound target protein level at 1000 nM by Kinomescan method relative to control
# Summary of the method: (§3)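 Single-point competition binding screen across a panel of 468 kinases and mutants, with the inhibitor at 1 μM. Binding is read out as percent of a DMSO control, and targets below 1 percent control were classed as strong binders.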
# [16] = molecular target: Rhodopsin kinase GRK7 (Homo sapiens) (UniProt Q8WTQ7); assay: Binding affinity to wild-type human full length GRK7 (M1 to L553 residues) expressed in mammalian expression system assessed as remaining unbound target protein level at 1000 nM by Kinomescan method relative to control; summary of the method: as §3
# [17] = molecular target: Peripheral plasma membrane protein CASK (Homo sapiens) (UniProt O14936); assay: Binding affinity to wild-type human partial length CASK (M1 to H315 residues) expressed in mammalian expression system assessed as remaining unbound target protein level at 1000 nM by Kinomescan method relative to control
# Summary of the method: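 KINOMEscan competition binding profile across a panel of 468 kinases and mutants, with the inhibitor tested at a single concentration of 1 μM. Binding is reported as percent of control, meaning signal relative to a DMSO control.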
# Homo sapiens [18] = species: Homo sapiens; assay: Selectivity ratio of IC50 for recombinant GST-tagged human CDK3/cyclin E1 to IC50 for recombinant full length His-tagged human CDK9/CyclinT1
# [19] = molecular target: Mitogen-activated protein kinase kinase kinase kinase 4 (Homo sapiens) (UniProt O95819); assay: Binding affinity to wild-type human partial length MAP4K4 (M1 to R310 residues) expressed in bacterial expression system assessed as remaining unbound target protein level at 1000 nM by Kinomescan method relative to control; summary of the method: as §1
# [20] = MRT (0 to infinity) in beagle dog at 2 mg/kg, iv by LC-MS/MS analysis; assay type: ADME, organism-based, Canis lupus familiaris; conditions: in vivo
# Peripheral plasma membrane protein CASK (Homo sapiens), sequence (O14936 whole entry, the tested form may be a part): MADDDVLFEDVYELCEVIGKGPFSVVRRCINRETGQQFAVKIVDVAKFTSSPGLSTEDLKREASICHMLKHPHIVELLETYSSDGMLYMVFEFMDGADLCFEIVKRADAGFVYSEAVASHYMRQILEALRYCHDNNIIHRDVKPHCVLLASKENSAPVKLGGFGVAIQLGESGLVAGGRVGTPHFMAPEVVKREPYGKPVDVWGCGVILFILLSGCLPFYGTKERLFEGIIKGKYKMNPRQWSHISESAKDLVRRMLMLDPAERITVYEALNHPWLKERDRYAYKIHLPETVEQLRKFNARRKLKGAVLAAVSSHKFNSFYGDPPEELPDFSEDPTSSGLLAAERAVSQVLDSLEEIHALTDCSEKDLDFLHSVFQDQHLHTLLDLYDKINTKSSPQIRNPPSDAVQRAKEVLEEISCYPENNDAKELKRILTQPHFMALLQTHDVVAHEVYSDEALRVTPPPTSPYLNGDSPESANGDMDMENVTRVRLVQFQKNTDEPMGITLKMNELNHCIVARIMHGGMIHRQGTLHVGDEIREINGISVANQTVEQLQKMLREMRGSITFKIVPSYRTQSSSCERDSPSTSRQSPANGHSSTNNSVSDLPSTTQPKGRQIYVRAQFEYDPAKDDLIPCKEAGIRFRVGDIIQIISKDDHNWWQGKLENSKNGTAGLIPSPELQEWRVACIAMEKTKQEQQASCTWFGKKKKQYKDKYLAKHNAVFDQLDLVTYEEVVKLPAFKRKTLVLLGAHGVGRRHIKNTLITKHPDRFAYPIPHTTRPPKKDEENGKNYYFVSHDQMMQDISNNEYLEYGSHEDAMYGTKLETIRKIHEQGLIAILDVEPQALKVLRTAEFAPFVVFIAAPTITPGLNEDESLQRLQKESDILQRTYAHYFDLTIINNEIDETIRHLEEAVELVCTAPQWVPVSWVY
# MAP/microtubule affinity-regulating kinase 4 (Homo sapiens), sequence (Q96L34 whole entry, the tested form may be a part): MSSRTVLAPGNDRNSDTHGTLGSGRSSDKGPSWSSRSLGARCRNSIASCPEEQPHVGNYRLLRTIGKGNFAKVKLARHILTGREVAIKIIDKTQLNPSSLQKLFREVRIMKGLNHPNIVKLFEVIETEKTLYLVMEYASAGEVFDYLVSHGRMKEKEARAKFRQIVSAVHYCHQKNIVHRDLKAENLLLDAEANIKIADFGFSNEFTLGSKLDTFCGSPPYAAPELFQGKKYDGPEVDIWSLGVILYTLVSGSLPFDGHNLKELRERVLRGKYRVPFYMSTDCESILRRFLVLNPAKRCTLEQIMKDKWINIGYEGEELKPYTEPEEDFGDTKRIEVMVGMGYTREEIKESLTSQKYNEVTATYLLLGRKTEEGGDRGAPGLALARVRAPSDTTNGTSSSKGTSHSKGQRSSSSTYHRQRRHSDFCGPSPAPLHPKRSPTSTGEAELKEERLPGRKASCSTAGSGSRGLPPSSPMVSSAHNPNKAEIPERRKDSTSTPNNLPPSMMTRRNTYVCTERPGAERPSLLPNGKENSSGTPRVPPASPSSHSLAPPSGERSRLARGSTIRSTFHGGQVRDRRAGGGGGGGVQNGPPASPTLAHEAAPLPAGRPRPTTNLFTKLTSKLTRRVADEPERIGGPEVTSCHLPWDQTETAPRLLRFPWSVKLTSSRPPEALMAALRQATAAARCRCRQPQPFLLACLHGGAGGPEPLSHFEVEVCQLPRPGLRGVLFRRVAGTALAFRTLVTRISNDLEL
# Tyrosine-protein kinase receptor Tie-1 (Homo sapiens), sequence (P35590 whole entry, the tested form may be a part): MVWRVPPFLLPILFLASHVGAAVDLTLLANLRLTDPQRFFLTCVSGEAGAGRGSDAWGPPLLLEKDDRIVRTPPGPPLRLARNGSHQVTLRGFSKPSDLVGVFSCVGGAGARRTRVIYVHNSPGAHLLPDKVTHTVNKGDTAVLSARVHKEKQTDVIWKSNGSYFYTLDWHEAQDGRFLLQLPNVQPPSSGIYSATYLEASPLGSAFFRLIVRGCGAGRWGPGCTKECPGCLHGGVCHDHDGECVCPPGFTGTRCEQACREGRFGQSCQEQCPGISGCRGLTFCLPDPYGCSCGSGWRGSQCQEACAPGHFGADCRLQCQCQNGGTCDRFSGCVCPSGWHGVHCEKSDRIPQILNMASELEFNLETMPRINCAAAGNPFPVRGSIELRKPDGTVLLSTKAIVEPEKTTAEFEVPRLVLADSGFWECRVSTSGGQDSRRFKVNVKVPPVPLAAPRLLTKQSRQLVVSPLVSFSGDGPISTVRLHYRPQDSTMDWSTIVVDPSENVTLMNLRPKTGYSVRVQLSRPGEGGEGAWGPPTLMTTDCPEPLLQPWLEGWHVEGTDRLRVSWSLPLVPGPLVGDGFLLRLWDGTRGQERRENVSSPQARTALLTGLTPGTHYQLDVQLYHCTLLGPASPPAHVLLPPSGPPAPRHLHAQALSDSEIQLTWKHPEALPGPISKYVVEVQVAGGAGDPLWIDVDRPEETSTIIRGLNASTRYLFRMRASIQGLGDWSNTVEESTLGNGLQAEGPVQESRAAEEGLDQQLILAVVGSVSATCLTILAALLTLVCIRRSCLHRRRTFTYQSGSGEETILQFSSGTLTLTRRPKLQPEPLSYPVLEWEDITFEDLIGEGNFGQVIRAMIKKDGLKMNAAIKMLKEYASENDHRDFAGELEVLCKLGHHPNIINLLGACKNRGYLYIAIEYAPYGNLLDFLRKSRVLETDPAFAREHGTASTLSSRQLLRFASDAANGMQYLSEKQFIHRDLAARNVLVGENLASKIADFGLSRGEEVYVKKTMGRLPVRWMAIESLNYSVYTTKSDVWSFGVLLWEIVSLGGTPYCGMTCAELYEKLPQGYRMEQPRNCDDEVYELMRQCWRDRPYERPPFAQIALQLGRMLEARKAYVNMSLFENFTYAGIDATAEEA
# Tyrosine-protein kinase HCK (Homo sapiens), sequence (P08631 2-526 limits assumed): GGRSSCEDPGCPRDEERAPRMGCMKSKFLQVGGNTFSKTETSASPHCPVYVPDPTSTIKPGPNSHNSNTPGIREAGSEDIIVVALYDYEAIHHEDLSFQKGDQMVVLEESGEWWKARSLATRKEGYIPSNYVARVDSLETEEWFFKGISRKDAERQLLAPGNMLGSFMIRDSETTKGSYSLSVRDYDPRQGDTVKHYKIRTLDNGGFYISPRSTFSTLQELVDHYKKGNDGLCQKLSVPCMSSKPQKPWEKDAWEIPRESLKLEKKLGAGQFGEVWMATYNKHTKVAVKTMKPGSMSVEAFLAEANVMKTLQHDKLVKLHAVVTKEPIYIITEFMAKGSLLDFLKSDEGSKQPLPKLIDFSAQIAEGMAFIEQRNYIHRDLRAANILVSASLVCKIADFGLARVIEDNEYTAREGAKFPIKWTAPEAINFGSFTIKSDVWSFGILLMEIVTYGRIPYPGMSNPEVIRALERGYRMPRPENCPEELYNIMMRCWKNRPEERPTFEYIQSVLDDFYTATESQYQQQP
# Mast/stem cell growth factor receptor Kit (Homo sapiens), sequence (P10721 whole entry, the tested form may be a part): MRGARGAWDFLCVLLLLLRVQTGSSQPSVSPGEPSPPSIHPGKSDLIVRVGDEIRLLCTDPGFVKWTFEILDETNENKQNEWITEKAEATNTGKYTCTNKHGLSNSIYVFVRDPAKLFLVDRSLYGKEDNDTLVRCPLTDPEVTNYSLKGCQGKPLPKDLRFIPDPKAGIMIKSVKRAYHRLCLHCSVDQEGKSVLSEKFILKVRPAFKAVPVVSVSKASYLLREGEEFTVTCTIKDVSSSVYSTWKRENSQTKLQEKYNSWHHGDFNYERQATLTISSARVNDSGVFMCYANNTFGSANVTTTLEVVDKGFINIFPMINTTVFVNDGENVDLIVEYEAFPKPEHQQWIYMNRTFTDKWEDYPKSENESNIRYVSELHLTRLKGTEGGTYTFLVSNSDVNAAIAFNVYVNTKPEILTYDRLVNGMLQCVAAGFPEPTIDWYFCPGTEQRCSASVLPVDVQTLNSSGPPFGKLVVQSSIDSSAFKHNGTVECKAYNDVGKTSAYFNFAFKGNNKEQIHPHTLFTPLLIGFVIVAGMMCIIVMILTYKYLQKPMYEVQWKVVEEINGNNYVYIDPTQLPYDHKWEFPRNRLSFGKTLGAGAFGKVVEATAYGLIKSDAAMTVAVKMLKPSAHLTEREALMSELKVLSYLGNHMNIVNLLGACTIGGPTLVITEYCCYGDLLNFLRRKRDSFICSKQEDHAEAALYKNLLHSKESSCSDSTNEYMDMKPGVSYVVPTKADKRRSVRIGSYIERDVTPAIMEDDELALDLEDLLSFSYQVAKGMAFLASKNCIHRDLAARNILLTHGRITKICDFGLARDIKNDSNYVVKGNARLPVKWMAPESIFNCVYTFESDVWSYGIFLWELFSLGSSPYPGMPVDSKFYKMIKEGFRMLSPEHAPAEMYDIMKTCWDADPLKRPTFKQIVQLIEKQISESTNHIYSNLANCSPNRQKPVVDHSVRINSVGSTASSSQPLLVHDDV
# Myotonin-protein kinase (Homo sapiens), sequence (Q09013 whole entry, the tested form may be a part): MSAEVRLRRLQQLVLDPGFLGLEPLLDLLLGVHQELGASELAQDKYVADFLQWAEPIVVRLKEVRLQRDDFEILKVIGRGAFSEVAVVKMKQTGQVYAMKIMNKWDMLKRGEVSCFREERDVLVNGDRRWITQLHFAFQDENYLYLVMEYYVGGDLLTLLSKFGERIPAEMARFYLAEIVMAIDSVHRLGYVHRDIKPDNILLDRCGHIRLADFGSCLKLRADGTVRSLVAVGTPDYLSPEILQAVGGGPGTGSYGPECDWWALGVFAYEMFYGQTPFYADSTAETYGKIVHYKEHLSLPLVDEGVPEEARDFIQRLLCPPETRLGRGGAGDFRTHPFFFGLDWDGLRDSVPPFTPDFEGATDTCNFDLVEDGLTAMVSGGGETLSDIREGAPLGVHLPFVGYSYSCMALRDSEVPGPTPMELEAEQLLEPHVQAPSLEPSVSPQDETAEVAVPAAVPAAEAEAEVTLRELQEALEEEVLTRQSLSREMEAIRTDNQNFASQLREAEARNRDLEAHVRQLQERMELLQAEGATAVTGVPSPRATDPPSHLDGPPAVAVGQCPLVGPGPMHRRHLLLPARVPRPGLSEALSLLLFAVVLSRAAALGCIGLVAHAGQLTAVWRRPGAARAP
compound,measurement,setting,value
COCCN[C@H]1CC[C@H](Nc2cc(-c3csc(NCC4(C#N)CCOCC4)n3)c(Cl)cn2)CC1,Activity,[1],80%
same,Activity,[2],99%
same,Activity,[3],89%
same,inhibition,[4],inactive
same,Activity,[5],100%
same,Activity,[6],63%
same,Activity,[7],87%
same,Ratio IC50,Homo sapiens [8],> 1000
same,Activity,[9],90%
same,Activity,MV4-11 [10],Active
same,TGI,MV4-11 [11],Active
same,Activity,[12],100%
same,Activity,[13],91%
same,GI50,COLO 205,14 nM
same,Activity,[14],100%
same,Activity,[15],100%
same,Activity,[16],100%
same,Activity,[17],81%
same,Ratio IC50,Homo sapiens [18],> 1000
same,Activity,[19],91%
same,MRT inf,[20],20.4 h
